Screens (PubChem BioAssay)
HCT116 bCat-KO – beta-catenin-lacking colon tumor cell growth suppression; 140,000 tested, 1.5% active; viability, % at 10 µM; AID 818; HCT116 beta-catenin knockout viability, CellTiter-Glo, 60 h; active compounds read low;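 active = viability at or under a set limit, the compound median less 4 SD, cut at about 6% in these data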
TNAP act hi DEA – increases human TNAP activity under high phosphate acceptor concentration; P05186; purified TNAP, CDP-star luminescence, 1 M DEA, 30 min; active compounds read high; 0 = EDTA background, 1 = DMSO-only activity; activation factor at 20 µM; 200,000 tested, under 10 active; AID 1136;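 active = activation factor at least 2 at 20 µM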
Target sequence (P05186 whole entry, looked up): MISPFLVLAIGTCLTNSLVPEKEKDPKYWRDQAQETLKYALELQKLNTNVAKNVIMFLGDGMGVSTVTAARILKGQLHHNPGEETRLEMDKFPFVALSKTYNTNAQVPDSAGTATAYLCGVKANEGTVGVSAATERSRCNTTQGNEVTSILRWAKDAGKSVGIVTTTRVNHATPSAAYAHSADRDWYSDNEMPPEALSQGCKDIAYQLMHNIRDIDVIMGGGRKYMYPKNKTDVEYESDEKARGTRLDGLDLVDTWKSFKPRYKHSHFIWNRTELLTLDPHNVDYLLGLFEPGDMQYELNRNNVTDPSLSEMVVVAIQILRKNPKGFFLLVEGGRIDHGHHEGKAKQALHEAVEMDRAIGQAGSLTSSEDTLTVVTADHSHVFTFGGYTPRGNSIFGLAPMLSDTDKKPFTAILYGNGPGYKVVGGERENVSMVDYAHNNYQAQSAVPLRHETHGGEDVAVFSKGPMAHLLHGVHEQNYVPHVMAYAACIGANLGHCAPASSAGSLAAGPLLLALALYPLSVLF
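Control set: EDTA negative control, DMSO positive control / Assay system: human TNAP / Quantity: TNAP 1/800 final / Evaluation: TNAP activation factor scaled between EDTA and DMSO control wells / Measured by: luminescent substrate turnover signal / Compound dosing: one dose, 20 µM / Times: 30 min enzyme reaction at room temperature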
TNAP inh noacc – inhibitors of human TNAP without phosphate acceptor; purified TNAP, CDP-star luminescence, 30 min; AID 1012; P05186; 200,000 tested, 0.26% active; inhibition, % at 20 µM;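 active = tissue-nonspecific alkaline phosphatase inhibition above about 50% at 20 µM in the single-dose screen, limit read from the data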
HCT116 PTEN-null – growth suppressors of cells with PTEN tumor suppressor deletion | 140,000 tested, 1.2% active | HCT116 PTEN-null viability, CellTiter-Glo, 60 h; active compounds read low | viability, % at 10 µM;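 active = viability at or below a set limit, 4 SD under the median of all tested compounds, cut at about 3.7% in these data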;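 also: PTEN knockout HCT116 line with beta catenin targeted HCT116 as companion control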
TNAP inh hiacc – inhibitors of human TNAP at high phosphate acceptor concentration; AID 1135; purified TNAP, CDP-star luminescence, 1 M DEA; 200,000 tested, 0.03% active; inhibition, % at 20 µM; P05186;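 active = over 50% inhibition of tissue-nonspecific alkaline phosphatase at 20 µM in the single-dose screen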
L major viab – reduces viability of Leishmania major promastigotes. resazurin fluorescence viability. inhibition, % at 10 µM. 200,000 tested, 9% active; in the data active = inhibition above about 50%;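 also: promastigotes grown with compound for 44 hours at 28 °C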
Each line names hits and unclear results; the compound was inactive in the other large screens; ! = not active in a repeat. Most compounds without a hit are left out; they make up all but 9.6% or so of the library.

CCOC(=O)c1c(NC(=O)C[n+]2ccc(Cc3ccccc3)cc2)sc(C)c1C	L major viab 53 (no result: HCT116 bCat-KO, HCT116 PTEN-null)
CC(C(=O)Oc1ccc2c(c1)OCO2)N1C(=O)c2ccccc2C1=O (stereo not given)	none
CC1=NOC(=O)/C1=C\c1ccc(-c2ccc(Cl)cc2Cl)o1	HCT116 bCat-KO 4.7, L major viab 93
O=C(Cn1nc(C(F)F)cc1C(F)F)NNC(=S)Nc1ccc([N+](=O)[O-])cc1	none (no result: HCT116 bCat-KO, HCT116 PTEN-null)
O=[N+]([O-])c1nn(-c2ccc(Cl)cc2)n(O)c1=NCc1cccnc1	L major viab 95.8
NC(N)=N/N=C/c1ccc(Br)cc1	L major viab 100 (no result: HCT116 bCat-KO, HCT116 PTEN-null)
CCc1nc2ccc(C(=O)O)cc2nc1CC	L major viab 50
CCc1cc2c(cc3c(=O)n(CC(=O)NCCCN(CC)CC)nc(CC)n32)s1	L major viab 91.5
CCOC(=O)N1CCN(CC(O)COCC2=CCC3CC2C3(C)C)CC1 (stereo not given)	L major viab 94
O=c1cc(Nc2ccc3c(c2)OCO3)[nH]c(=O)n1-c1ccc(Br)cc1	L major viab 99
O=C(CSc1ncnc2c1nnn2-c1ccc(F)cc1)NCC1CCCO1 (stereo not given)	HCT116 bCat-KO 5.8
CC(=O)NN1C(=O)c2ccccc2NC1c1ccc([N+](=O)[O-])o1 (stereo not given)	L major viab 66 (no result: HCT116 bCat-KO, HCT116 PTEN-null)
CC/C(=N\NC(=O)c1ccc(N(C)C)cc1)c1ccccc1	none
COc1c(OC(C)=O)ccc(/C=N\NC(=O)c2ccc(Br)cc2)c1[N+](=O)[O-]	none (no result: HCT116 bCat-KO, HCT116 PTEN-null)
CCCn1c(=N)n(CCOc2ccc(OC)cc2)c2ccccc21	L major viab 94
O=C(NCc1ccncc1)C(=O)N/N=C/c1ccc(OCc2ccccc2)cc1	none (no result: HCT116 bCat-KO, HCT116 PTEN-null)
CNCc1c(OCc2ccccc2F)ccc2ccccc12	L major viab 56 (no result: HCT116 bCat-KO, HCT116 PTEN-null)
CC1=C(C(=O)OCc2ccc3c(c2)OCO3)C(c2ccccc2)NC(=O)N1 (stereo not given)	none
CN(Cc1cn(Cc2ccccc2)nc1-c1ccc2c(c1)OCO2)Cc1nccn1C	none (no result: HCT116 bCat-KO, HCT116 PTEN-null)
Cc1cc(/C=C2/SC(=O)NC2=O)c(C)n1-c1ccc(N2CCOCC2)cc1	L major viab 57
Clc1ccccc1CN(Cc1ccccc1)C(c1cccs1)c1nnnn1C1CCCC1 (stereo not given)	L major viab 60
CCC(=O)NC(=S)NNC(=O)COc1ccc(Br)cc1	L major viab 74 (no result: HCT116 bCat-KO, HCT116 PTEN-null)
O=C1CC(N(CCc2ccccc2)C(=S)Nc2ccccc2)C(=O)N1c1ccc(Br)cc1 (stereo not given)	HCT116 bCat-KO 1.9, HCT116 PTEN-null 2.8
CCOc1cc(/C=N/Nc2nc(N3CCCCC3)nc(N3CCCCC3)n2)ccc1OC(=O)c1ccco1	L major viab 57.8 (no result: HCT116 bCat-KO, HCT116 PTEN-null)
COc1cccc(NC(=O)COC(=O)c2c3c(nc4ccccc24)CCC(C)C3)c1 (stereo not given)	HCT116 bCat-KO 1.7, HCT116 PTEN-null 1.4, L major viab 54
CN(C)CC1CCCCC1OC(=O)c1ccc(Cl)cc1 (stereo not given)	L major viab 57
C/C(=N\N1C(=O)c2ccccc2NC1c1ccccc1)c1ccccc1O (stereo not given)	none (no result: HCT116 bCat-KO, HCT116 PTEN-null)
CCOC(=O)c1c(C)n(C)c2cc(Br)c(OC)cc12	none (no result: HCT116 bCat-KO, HCT116 PTEN-null)
CCN(CC)C(=O)CSc1nc2c(sc(=S)n2-c2ccccc2)c(=O)n1Cc1ccco1	none
CCCCn1c(=N)n(CC(=O)c2ccco2)c2ccccc21	none
Cc1ccc(C)c(S(=O)(=O)Nc2ccc3sc(C)nc3c2)c1	L major viab 95
CC1(C)CC2CC(C)(CN2C(=O)c2ccc([N+](=O)[O-])cc2)C1 (stereo not given)	none (no result: HCT116 bCat-KO, HCT116 PTEN-null)
COC(=O)c1ccccc1NC(=O)CN1CCC(C)CC1	none (no result: HCT116 bCat-KO, HCT116 PTEN-null)
CCCNC(=S)N1CCC(C(=O)c2ccc(OC)cc2)CC1	none
c1ccc(OCCOCCN2CCN(C(c3ccccc3)c3ccccc3)CC2)cc1	none
CCC1CCCCN1c1ccc([N+](=O)[O-])cc1/C=N/NC(=O)Cn1c2ccccc2c(=O)c2ccccc21 (stereo not given)	L major viab 51
COc1ccc(-c2nn(-c3ccccc3)cc2C(=O)N2c3ccc(C)cc3C3CN(C)CCC32)cc1 (stereo not given)	L major viab 59.1 (no result: HCT116 bCat-KO, HCT116 PTEN-null)
CCOC(=O)CSc1nc(C)c(C(C)=O)cc1C(N)=O	none (no result: HCT116 bCat-KO, HCT116 PTEN-null)
Cc1ccc[n+](CC(=O)/C=C2\N(C)c3ccccc3C2(C)C)c1	none
CCC1CCCCN1CCCn1c(=S)[nH]c2ccccc2c1=O (stereo not given)	L major viab 97
CC(=O)NC(Cc1cccc(F)c1)C(=O)NC1CCN(c2nnnn2-c2ccccc2)CC1 (stereo not given)	none (no result: HCT116 bCat-KO, HCT116 PTEN-null)
Cc1ccc(C(=O)NS(=O)(=O)c2ccc(N=NN(C)C)cc2)cc1	none (no result: HCT116 bCat-KO, HCT116 PTEN-null)
CCN(CC)CCNc1ccc(CO)c2sc3ccccc3c(=O)c12	HCT116 bCat-KO 1.9, HCT116 PTEN-null 1.9, L major viab 100
O=c1c(-c2ccc(Cl)cc2)coc2c(CN3CCOCC3)c(O)ccc12	L major viab 59.3
COc1ccc(Nc2nc(-c3ccccc3)c3ccccc3n2)cc1	none
COCCCNc1nc2c(-c3ccc(Cl)cc3)nnn2c2ccccc12	none
Cc1sc2ncnc(NCCN3CCOCC3)c2c1C	none
Cc1ccc(S(=O)(=O)N2CCN(C(=O)CCC(=O)N3CCc4ccccc43)CC2)cc1	none (no result: HCT116 bCat-KO, HCT116 PTEN-null, L major viab)
O=C(N1CCOCC1)N1CCN(c2nc(-c3ccccc3)cs2)CC1	none
CC(C)(C)NC(=O)CSc1ncnc2c1nnn2Cc1ccccc1Cl	HCT116 bCat-KO 4.1, HCT116 PTEN-null 3.2, L major viab 57
CC(C(=O)OCC(=O)Nc1cccc(S(=O)(=O)N2CCOCC2)c1)N1C(=O)c2ccccc2C1=O (stereo not given)	none (no result: HCT116 bCat-KO, HCT116 PTEN-null)
COC(=O)c1c(C)oc2ccc(N(C(=O)c3ccncc3)S(=O)(=O)c3ccc(C)cc3)cc12	none
O=C(N/N=C/c1ccc(-c2ccc(S(=O)(=O)Nc3ncccn3)cc2)o1)c1cc2ccccc2cc1O	L major viab 73
Nc1ccc(S(=O)(=O)NNC(=O)C(=O)NNc2ccccc2)cc1	L major viab 87
CCOC(=O)N1CCC(NCCNC(=O)c2cccs2)CC1	L major viab 88
O=C(CCN1C(=O)C2C3CCC(C3)C2C1=O)Nc1ccc(Br)cc1 (stereo not given)	L major viab 60
O=C(c1ccccc1NS(=O)(=O)c1cccc2cccnc12)N1CCOCC1	none (no result: HCT116 bCat-KO, HCT116 PTEN-null)
CCNc1nc(=S)nc(NCc2ccccc2)[nH]1	none (no result: HCT116 bCat-KO, HCT116 PTEN-null)
Cc1c(NC(=O)CCCCCN2C(=O)c3ccccc3C2=O)c(=O)n(-c2ccccc2)n1C	none
COc1cc2c(cc1OC)C(c1ccccc1)N(S(C)(=O)=O)CC2 (stereo not given)	none (no result: HCT116 bCat-KO, HCT116 PTEN-null)
S=C(NC1CCCC1)N1CCN(C/C=C/c2ccccc2)CC1	L major viab 81 (no result: HCT116 bCat-KO, HCT116 PTEN-null)
Cc1c(Cl)cccc1NC(=S)NCCCN(C)C	L major viab 82
O=C(NCc1cccnc1)C(=O)Nc1ccc2c(c1)OCO2	none (no result: HCT116 bCat-KO, HCT116 PTEN-null)
COC(=O)NNC(=O)Cc1cccc2ccccc12	none
COc1ccccc1-c1c(C#N)c(N)nc2c1CCc1ccccc1-2	L major viab 86.8
CCOc1ccc(NC(=S)N2CCN(c3ccc(N4CCOCC4)nn3)CC2)cc1	none (no result: HCT116 bCat-KO, HCT116 PTEN-null)
